These results are taken from ChEMBL document CHEMBL1208782, “Synthesis and pharmacological validation of a novel series of non-steroidal FXR agonists” (Bioorg Med Chem Lett, 2010).

Data set [1] concerns Mus musculus. As to the kind of experiment: Reduction in total plasma triglyceride level in db/db mouse at 1-25 mg/kg bid after 12 days. It is filed as functional, organism-based. The procedure, abridged: (§1)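 C57BL/KSK-mLep^db/mLep^db mice were dosed orally at 1, 5 and 25 mg/kg b.i.d. for 12 days. Total plasma triglycerides and total plasma cholesterol were measured, with cholesterol reported as mg/dl. Significance was given at p<0.05, <0.01 and <0.001 levels.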

Data set [2] has as its system Mus musculus. The data set can be described thus: Reduction in total plasma cholesterol level in db/db mouse at 1-25 mg/kg bid after 12 days. It is filed as functional, organism-based. The procedure, abridged:
as §1

Data set [3] is described as follows: Plasma concentration in db/db mouse at 25 mg/kg bid after 4 hrs by LC/MS-MS analysis. It is filed as ADME, organism-based. Further details: dose 25 mg/kg. The conditions noted are these: read-out: Drug uptake. The procedure, abridged:
(§2)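 db/db mice were dosed twice daily for 12 days. Plasma and liver concentrations were determined 4 h and 24 h after the last administration.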

Data set [4] can be described thus: Plasma concentration in db/db mouse at 25 mg/kg bid after 24 hrs by LC/MS-MS analysis. It is filed as ADME, organism-based. Details: dose 25 mg/kg. The note with it: read-out: Drug uptake. The procedure, abridged:
as §2

The nature of data set [5]: Drug level in db/db mouse liver at 25 mg/kg bid after 4 hrs by LC/MS-MS analysis. It is filed as ADME, organism-based. Details: dose 25 mg/kg. The note with it: read-out: Drug uptake. Put shortly:
as §2

Data set [6] can be described thus: Drug level in db/db mouse liver at 25 mg/kg bid after 24 hrs by LC/MS-MS analysis. It is filed as ADME, organism-based. Details: dose 25 mg/kg. The conditions noted are these: read-out: Drug uptake. Put shortly: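 C57BL/KSK-mLep^db/mLep^db (db/db) mice dosed orally b.i.d. for 12 days at 1, 5 or 25 mg/kg. Liver concentrations of parent compound measured 24 h after the last administration.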

The source made the active and inactive calls. No cut-off for these calls is given here.

With `CC[C@H]1[C@@H](O)[C@@H]2[C@H](CC[C@]3(C)[C@@H]([C@H](C)CCC(=O)O)CC[C@@H]23)[C@@]2(C)CC[C@@H](O)C[C@@H]12` [OBETICHOLIC ACID], the result in the data set with Mus musculus [1] and in the data set with Mus musculus [2] was Active. Moreover, the concentration at 4 h in data set [3] turned out to be 2.12 µM; in data set [5] it was 13.9 µM. Further, the concentration at 24 h worked out at 3.24 µM in data set [4] and 16.6 µM in data set [6].
